Reference: ChEMBL document CHEMBL1212853, “New chloro,fluorobenzylindole derivatives as integrase strand-transfer inhibitors (INSTIs) and their mode of action” (Bioorg Med Chem, 2010)

Columns and labels:
[1] = tested on: Human immunodeficiency virus 1; experiment: Antiviral activity against HIV1 infected in human MT4 cells assessed as inhibition of virus-induced cytopathic effect; assay type: functional, organism-based; settings: Human immunodeficiency virus 1, MT4
Summary of the method: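 MT-4/MTT assay: MT-4 cells were infected with 100–300 CCID50 of an HIV-1 IIIB stock, titrated on MT-4 cells, in the presence of fivefold serial compound dilutions. Cell protection from virus-induced cytopathic effect was read spectrophotometrically as MTT reduction to formazan by viable cells. EC50 is the concentration giving 50% protection. Averages ± SD.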

[2] = Selectivity index, ratio of CC50 for human MT4 cells to EC50 for HIV1 cells; assay type: toxicity, cell-based; settings: read-out: Selectivity Index
Summary of the method: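 MT-4/MTT assay in human MT-4 lymphocytes. Cells were infected with 100–300 CCID50 of HIV-1 strain IIIB, titrated on MT-4 cells, in the presence of fivefold serial compound dilutions. Viability was read spectrophotometrically as MTT reduced to formazan. EC50 is 50% protection against virus-induced cytopathic effect; CC50 was determined in parallel. SI is calculated as CC50/EC50.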

[3] = molecular target: T1, Human immunodeficiency virus type 1 integrase (Human immunodeficiency virus 1, UniProt Q7ZJM1)
T1 sequence (Q7ZJM1 whole entry): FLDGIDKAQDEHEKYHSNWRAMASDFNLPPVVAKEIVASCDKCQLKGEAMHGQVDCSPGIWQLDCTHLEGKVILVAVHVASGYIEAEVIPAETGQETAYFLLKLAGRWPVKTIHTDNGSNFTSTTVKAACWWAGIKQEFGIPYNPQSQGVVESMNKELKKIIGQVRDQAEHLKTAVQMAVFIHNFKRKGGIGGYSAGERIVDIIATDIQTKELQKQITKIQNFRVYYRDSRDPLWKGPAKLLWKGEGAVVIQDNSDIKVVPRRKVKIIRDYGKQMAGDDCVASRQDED

MT4 = experiment: Cytotoxicity against human MT4 cells by MTT assay; assay type: cell-based
Summary of the method: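 Run in parallel with the antiviral MT-4/MTT assay, using fivefold serial compound dilutions. Viability was read spectrophotometrically as MTT reduction to formazan by mitochondrial dehydrogenase. CC50 is the concentration reducing MT-4 viability by 50%. Averages ± SD.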

[4] = molecular target: T1, Human immunodeficiency virus type 1 integrase; remark: listed apart in the source

SMILES | EC50 [1] | selectivity ratio [2] | IC50 [3] | EC50 (MT4) | IC50 [4]
COc1cccc2c1c(C(=O)/C=C(\O)C(=O)O)cn2Cc1cccc(Cl)c1 | 0.64 µM | 47 | 0.13 µM | 30.2 µM | 0.03 µM
COc1cccc2c1c(C(=O)/C=C(\O)C(=O)O)cn2Cc1ccc(Cl)cc1 | 20.6 µM | 2 | 1.02 µM | 33.5 µM | 0.59 µM
COc1cccc2c1c(C(=O)/C=C(\O)C(=O)O)cn2Cc1cccc(F)c1Cl | 0.36 µM | 18 | 5.24 µM | 6.5 µM | 12.7 µM
COc1cccc2c1c(C(=O)/C=C(\O)C(=O)O)cn2Cc1ccc(F)cc1Cl | 4.3 µM | 11 | 0.54 µM | 47.2 µM | 0.06 µM
COc1cccc2c1c(C(=O)/C=C(\O)C(=O)O)cn2Cc1cc(F)ccc1Cl | 3.3 µM | 8 | 0.42 µM | 26.3 µM | 0.27 µM
COc1cccc2c1c(C(=O)/C=C(\O)C(=O)O)cn2Cc1c(F)cccc1Cl | 0.56 µM | 111 | 0.53 µM | 62 µM | 0.13 µM
COc1cccc2c1c(C(=O)/C=C(\O)C(=O)O)cn2Cc1cccc(Cl)c1F | 0.43 µM | 35 | 0.74 µM | 15 µM | 0.03 µM
COc1cccc2c1c(C(=O)/C=C(\O)C(=O)O)cn2Cc1ccc(F)c(Cl)c1 | 0.43 µM | 74 | 0.04 µM | 31.7 µM | 0.12 µM
COc1cccc2c1c(C(=O)/C=C(\O)C(=O)O)cn2Cc1cc(F)cc(Cl)c1 | 0.52 µM | 62 | 0.24 µM | 32.1 µM | 0.25 µM
COc1cccc2c1c(C(=O)/C=C(\O)C(=O)O)cn2Cc1cc(Cl)ccc1F | 4.17 µM | 3 | 0.32 µM | 10.8 µM | 0.09 µM
COc1cccc2c1c(C(=O)/C=C(\O)C(=O)O)cn2Cc1ccc(Cl)cc1F | > 22.5 µM | < 1 | 2.53 µM | 23 µM | 5.52 µM
COc1cccc2c1c(C(=O)/C=C(\O)C(=O)O)cn2Cc1ccc(Cl)c(F)c1 | > 23.3 µM | < 1 | 3.33 µM | 23.3 µM | 4.58 µM
CCOC(=O)/C(O)=C/C(=O)c1cn(Cc2ccccc2Cl)c2cccc(OC)c12 | 2.51 µM | 14 | 13.1 µM | 34.5 µM | 0.73 µM
CCOC(=O)/C(O)=C/C(=O)c1cn(Cc2cccc(Cl)c2)c2cccc(OC)c12 | 3.25 µM | 17 | 4.78 µM | 52.9 µM | 2.89 µM
CCOC(=O)/C(O)=C/C(=O)c1cn(Cc2ccc(Cl)cc2)c2cccc(OC)c12 | 41.3 µM | 1 | 5.78 µM | 41.3 µM | 8.26 µM
CCOC(=O)/C(O)=C/C(=O)c1cn(Cc2cccc(F)c2Cl)c2cccc(OC)c12 | 2.52 µM | 7 | 1.39 µM | 18.5 µM | 9.2 µM
CCOC(=O)/C(O)=C/C(=O)c1cn(Cc2ccc(F)cc2Cl)c2cccc(OC)c12 | 4.06 µM | 13 | 1.74 µM | 51.4 µM | 2.56 µM
CCOC(=O)/C(O)=C/C(=O)c1cn(Cc2cc(F)ccc2Cl)c2cccc(OC)c12 | 16.4 µM | 3 | 2.7 µM | 39.6 µM | 2.94 µM
CCOC(=O)/C(O)=C/C(=O)c1cn(Cc2c(F)cccc2Cl)c2cccc(OC)c12 | 4.66 µM | 5 | 2.86 µM | 25.4 µM | 1.2 µM
CCOC(=O)/C(O)=C/C(=O)c1cn(Cc2cccc(Cl)c2F)c2cccc(OC)c12 | 2.31 µM | 20 | 1.37 µM | 46.9 µM | 0.74 µM
CCOC(=O)/C(O)=C/C(=O)c1cn(Cc2ccc(F)c(Cl)c2)c2cccc(OC)c12 | 1.87 µM | 26 | 0.36 µM | 49.3 µM | 0.07 µM
CCOC(=O)/C(O)=C/C(=O)c1cn(Cc2cc(F)cc(Cl)c2)c2cccc(OC)c12 | 4.27 µM | 14 | 1.3 µM | 58.2 µM | 3.17 µM
CCOC(=O)/C(O)=C/C(=O)c1cn(Cc2cc(Cl)ccc2F)c2cccc(OC)c12 | 18.1 µM | 1 | 1.61 µM | 18.1 µM | 0.89 µM
CCOC(=O)/C(O)=C/C(=O)c1cn(Cc2ccc(Cl)cc2F)c2cccc(OC)c12 | > 17 µM | < 1 | 1.15 µM | 17 µM | 3.32 µM
CCOC(=O)/C(O)=C/C(=O)c1cn(Cc2ccc(Cl)c(F)c2)c2cccc(OC)c12 | > 63.7 µM | < 1 | 5.05 µM | 63.7 µM | 20.4 µM
COc1cccc2c1c(C(=O)/C=C(\O)C(=O)O)cn2Cc1ccccc1Cl | 0.42 µM | 64 | 0.71 µM | 27 µM | 0.52 µM
COc1cc2c(cc1Cc1cccc(Cl)c1F)c(=O)c(C(=O)O)cn2[C@H](CO)C(C)C | – | – | – | 2.12 µM | –
Cc1nnc(C(=O)NC(C)(C)c2nc(C(=O)NCc3ccc(F)cc3)c(O)c(=O)n2C)o1 | – | – | – | > 18 µM | –
COc1cccc2c1c(C(=O)/C=C(\O)C(=O)O)cn2Cc1ccc(F)cc1 | – | 70 | – | 41.1 µM | –
